Key:
[1] = molecular target: T1, Renin (Homo sapiens, UniProt P00797); assay: Inhibition of purified human kidney renin, radioimmunoassay using a synthetic tetradecapeptide renin substrate at 10e-9 M concentration
T1 sequence (P00797 whole entry): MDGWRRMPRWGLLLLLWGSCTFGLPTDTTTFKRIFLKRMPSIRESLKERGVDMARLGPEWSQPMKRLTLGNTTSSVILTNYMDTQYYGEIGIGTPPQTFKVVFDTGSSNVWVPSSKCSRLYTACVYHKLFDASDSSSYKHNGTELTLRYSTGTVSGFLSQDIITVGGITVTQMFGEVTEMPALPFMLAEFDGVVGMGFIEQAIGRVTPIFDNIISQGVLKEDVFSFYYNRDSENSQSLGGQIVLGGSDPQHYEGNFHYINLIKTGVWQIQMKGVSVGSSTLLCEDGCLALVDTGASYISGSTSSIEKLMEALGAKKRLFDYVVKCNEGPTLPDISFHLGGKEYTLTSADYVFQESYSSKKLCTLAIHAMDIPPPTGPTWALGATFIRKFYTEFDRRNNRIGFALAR

[2] = molecular target: Renin (Sus scrofa); assay: Inhibition of hog kidney renin at 10e-9 M concentration; details: read-out: I50
[3] = molecular target: T1, Renin; assay: Inhibition of purified human kidney renin, fluorometric assay using a synthetic tetradecapeptide renin substrate at 10e-9 M concentration
Method in brief: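 Purified human kidney renin with synthetic tetradecapeptide substrate, read fluorometrically for peptidal amino termini, at 37°C in 0.10 M citrate phosphate, pH 7.20. Ki from linear I/V vs. [I] plots, assuming competitive inhibition. Estimated error ±20%.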

[4] = molecular target: T1, Renin; assay: Inhibition of purified human kidney renin, radioimmunoassay using the natural substrate partially pure angiotensinogen at 10e-9 M concentration
Method in brief: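 Purified human kidney renin (0.02 ng) with 500 ng partially purified human angiotensinogen (0.08 μM, about 1% pure), 60 min at 37°C in 0.1 M citrate phosphate, pH 7.20. Inhibitor added in 10% methanol or DMF. Quenched by boiling for 1 min.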

[5] = molecular target: T1, Renin; assay: Inhibition of human plasma renin at 10e-9 M concentration; details: read-out: I50
Method in brief: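 Human plasma renin acting on endogenous plasma angiotensinogen at pH 7.4 (phosphate), 37°C. Renin and substrate levels were not measured. 8-Hydroxyquinoline or phenylmethanesulfonyl fluoride served as angiotensinase inhibitor. Angiotensin I was measured by radioimmunoassay. I50 values were generally reproducible within ±30%.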

Row | Ki [1] [nM] | IC50 [2] [nM] | Ki [3] [nM] | Ki [4] [nM] | IC50 [5] [nM] | SMILES
1 | 0.04 | 280 | 0.064 | 97 | 127 | CC(C)CC(NC(=O)[C@H](Cc1c[nH]cn1)NC(=O)[C@H](Cc1ccccc1)NC(=O)OC(C)(C)C)C(O)CC(=O)N[C@@H](CC(C)C)C(=O)NC1CCN(Cc2ccccc2)CC1 (stereo not given in full)
2 | 520 | 5.8 | 120 | 320 | 569 | C=C1c2ccccc2CC(NC(=O)[C@H](CC(C)C)NC(=O)CC(O)C(CC(C)C)NC(=O)[C@H](Cc2c[nH]cn2)NC(=O)[C@H](Cc2ccccc2)NC(=O)OC(C)(C)C)c2ccccc21 (stereo not given in full)
3 | 6 | 14 | 19 | 100 | 49 | CC(C)CC(NC(=O)[C@H](Cc1cnc[nH]1)NC(=O)[C@H](Cc1ccccc1)NC(=O)OC(C)(C)C)C(O)CC(=O)N[C@@H](CC(C)C)C(=O)NC(C)c1ccccc1 (single isomer, unassigned; (+))
4 | 36 | 480 | 67 | 220 | 178 | CC(C)CC(NC(=O)[C@H](Cc1c[nH]cn1)NC(=O)[C@H](Cc1ccccc1)NC(=O)OC(C)(C)C)C(O)CC(=O)N[C@@H](CC(C)C)C(=O)NC(C)C(O)c1ccccc1 (stereo not given in full)

From ChEMBL document CHEMBL1123620, “Renin inhibitors. Statine-containing tetrapeptides with varied hydrophobic carboxy termini” (J Med Chem, 1987)
